# Assay results as given in ChEMBL document CHEMBL1126694, “Antitumor agents. 141. Synthesis and biological evaluation of novel thiocolchicine analogs: N-acyl-, N-aroyl-, and N-(substituted benzyl)deacetylthiocolchicines as potent cytotoxic and antimitotic compounds” (J Med Chem, 1993).
# Assays:
# Format in all cases: functional
# [1] = system: A549; assay: In vitro cytotoxicity against A549/ATCC cell line.; settings: Homo sapiens
# Outline: (§1)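 Tested by the NCI in its tumor cell panel. GI50 (M) is reported as the concentration that caused 50% inhibition of tumor cell growth.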
# [2] = system: DMS-114; assay: In vitro cytotoxicity against DMS114 cell line.; settings: Homo sapiens; outline: as §1
# [3] = system: HCT-15; assay: In vitro cytotoxicity against HCT-15 cell line.; settings: Homo sapiens; outline: as §1
# [4] = biological target: Tubulin; assay: In vitro inhibition of tubulin polymerization.
# [5] = In vitro cytotoxicity against RXF cell line.; settings: Homo sapiens; outline: as §1
# [6] = system: SNB-19; assay: In vitro cytotoxicity against SNB-19 cell line.; settings: Homo sapiens; outline: as §1
# [7] = system: SK-MEL-5; assay: In vitro cytotoxicity against SK-MEL-5 cell line.; settings: Homo sapiens; outline: as §1
# [8] = system: OVCAR; assay: In vitro cytotoxicity against OVCAR cell line.; settings: Homo sapiens; outline: as §1
# [9] = system: SR; assay: In vitro cytotoxicity against SR cell line.; settings: Homo sapiens; outline: as §1
IC50 [4],SMILES,GI50 [1],GI50 [2],GI50 [3],GI50 [5],GI50 [6],GI50 [7],GI50 [8],GI50 [9]
3200 nM,COc1cc2c(c(OC)c1OC)-c1ccc(SC)c(=O)cc1[C@@H](NCc1ccccc1[N+](=O)[O-])CC2,< 10 nM,< 10 nM,< 10 nM,< 10 nM,< 10 nM,< 10 nM,< 10 nM,
2300 nM,COc1cc2c(c(OC)c1OC)-c1ccc(SC)c(=O)cc1[C@@H](NCc1ccc(C#N)cc1)CC2,< 10 nM,< 10 nM,< 10 nM,< 10 nM,< 10 nM,< 10 nM,< 10 nM,< 10 nM
3400 nM,COc1cc2c(c(OC)c1OC)-c1ccc(SC)c(=O)cc1[C@@H](NC(=O)c1cccc([N+](=O)[O-])c1)CC2,33.1 nM,16.6 nM,26.9 nM,16.6 nM,26.9 nM,18.2 nM,19.1 nM,8.51 nM
2300 nM,COc1cc2c(c(OC)c1OC)-c1ccc(SC)c(=O)cc1[C@@H](NCc1ccc(F)cc1)CC2,< 7.59 nM,,< 7.59 nM,< 7.59 nM,< 7.59 nM,< 7.59 nM,< 7.59 nM,< 7.59 nM
2800 nM,COc1cc2c(c(OC)c1OC)-c1ccc(SC)c(=O)cc1[C@@H](NCc1ccc([N+](=O)[O-])cc1)CC2,< 10 nM,< 10 nM,< 10 nM,< 10 nM,< 10 nM,< 10 nM,< 10 nM,< 10 nM
2500 nM,COc1cc2c(c(OC)c1OC)-c1ccc(SC)c(=O)cc1[C@@H](NCc1cccc(C#N)c1)CC2,< 7.59 nM,< 7.59 nM,< 7.59 nM,< 7.59 nM,< 7.59 nM,< 7.59 nM,< 7.59 nM,< 7.59 nM
3400 nM,COc1cc(CN[C@H]2CCc3cc(OC)c(OC)c(OC)c3-c3ccc(SC)c(=O)cc32)cc(OC)c1,37.1 nM,16.6 nM,< 10 nM,< 10 nM,67.6 nM,,,< 10 nM
2800 nM,COc1cc2c(c(OC)c1OC)-c1ccc(SC)c(=O)cc1[C@@H](NCc1cccc([N+](=O)[O-])c1)CC2,< 10 nM,< 10 nM,< 10 nM,< 10 nM,< 10 nM,< 10 nM,< 10 nM,> 100000 nM

# Further lines, the compound ahead of its results:
SMILES,IC50 [4],GI50 [1],GI50 [2],GI50 [3],GI50 [5],GI50 [6],GI50 [7],GI50 [8],GI50 [9]
COc1ccc(CN[C@H]2CCc3cc(OC)c(OC)c(OC)c3-c3ccc(SC)c(=O)cc32)c(OC)c1OC,2500 nM,,< 10 nM,< 10 nM,,,< 10 nM,< 10 nM,< 10 nM
COc1cc2c(c(OC)c1OC)-c1ccc(SC)c(=O)cc1[C@@H](NC(=O)c1ccc(C#N)cc1)CC2,,< 10 nM,< 10 nM,< 10 nM,,< 10 nM,< 10 nM,< 10 nM,< 10 nM
COc1cc2c(c(OC)c1OC)-c1ccc(SC)c(=O)cc1[C@@H](NC(=O)c1ccc(Cl)cc1)CC2,,< 10 nM,< 10 nM,< 10 nM,< 10 nM,< 10 nM,< 10 nM,< 10 nM,< 10 nM
COc1cc2c(c(OC)c1OC)-c1ccc(OC)c(=O)cc1[C@@H](NC(C)=O)CC2 [COLCHICINE],,< 63.1 nM,,< 63.1 nM,,,< 63.1 nM,< 63.1 nM,
CCOC(=O)c1c(OC)cc(C(=O)N[C@H]2CCc3cc(OC)c(OC)c(OC)c3-c3ccc(SC)c(=O)cc32)cc1OC,,427 nM,26.3 nM,447 nM,234 nM,324 nM,45.7 nM,32.4 nM,
CCCCCC(=O)N[C@H]1CCc2cc(OC)c(OC)c(OC)c2-c2ccc(SC)c(=O)cc21,,< 10 nM,< 10 nM,< 10 nM,< 10 nM,< 10 nM,< 10 nM,< 10 nM,< 10 nM
COc1cc(C(=O)N[C@H]2CCc3cc(OC)c(OC)c(OC)c3-c3ccc(SC)c(=O)cc32)cc(OC)c1OC,,17 nM,< 10 nM,,33.9 nM,,< 10 nM,< 10 nM,< 10 nM
COc1cc2c(c(OC)c1OC)-c1ccc(SC)c(=O)cc1[C@@H](NC(=O)c1ccc(F)cc1)CC2,,49 nM,26.9 nM,42.7 nM,,28.8 nM,30.2 nM,18.2 nM,16.6 nM
COc1cc2c(c(OC)c1OC)-c1ccc(SC)c(=O)cc1[C@@H](NC(=O)c1ccc([N+](=O)[O-])cc1)CC2,,< 10 nM,< 10 nM,< 10 nM,< 10 nM,< 10 nM,< 10 nM,< 10 nM,< 10 nM
COc1cc2c(c(OC)c1OC)-c1ccc(SC)c(=O)cc1[C@@H](NC(=O)c1ccc(OC(C)=O)cc1)CC2,,< 100 nM,14.4 nM,< 100 nM,27.5 nM,21.4 nM,19.5 nM,15.1 nM,7.76 nM
